Data set [1] relates to Rattus norvegicus. Briefly: Effective dose required to inhibit the systemic Candida albicans infection was determined in rat by intravenous administration. It is filed as functional. An outline of the steps:
(§1)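 Male Fisher rats infected systemically with C. albicans ATCC48130. Dosing at 0, 4, 24 and 48 h post-infection, given iv or po as the line states. ED50 derived on day 14.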

For data set [2], the system named is Rattus norvegicus. Briefly: Effective dose required to inhibit the systemic […] infection was determined in rat by intravenous administration. The format is functional. In short, it runs like this: (§2)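 Systemic A. fumigatus CF437 infection in male Fisher rats. Treatment twice on day 1, then once daily for the next 4 days, iv or po as the line states. ED50 taken on day 14.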

In data set [3] the test system is Rattus norvegicus. Briefly: Effective dose required to inhibit the systemic Candida albicans infection was determined in rat by peroral administration. The format is functional. The following applies: po. In short, it runs like this: as §1
Data set [4] in a line: Solubility of the prodrug in water was determined. It is filed as physicochemical. The following applies: buffer.
For data set [5], the system named is Rattus norvegicus. The experiment in a line: Effective dose required to inhibit the pulmonary […] infection was determined in rat by intravenous administration. It is filed as functional. In short, it runs like this:
(§3)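 Pulmonary A. fumigatus CF437 model in male Fisher rats immunosuppressed with cortisone acetate before infection. Dosed twice on the first day and once daily over the following 4 days, iv or po as the line states. ED50 determined on day 14.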

The subject of data set [6] is Rattus norvegicus. Briefly: Effective dose required to inhibit the systemic […] infection was determined in rat by peroral administration. It is filed as functional. The settings on record: po. An outline of the steps: as §2
Data set [7] can be described thus: Conversion rate of the prodrug in human plasma. The format is ADME, cell-free. An outline of the steps:
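Disappearance of prodrug through ester hydrolysis was followed, and the rate was expressed as half-life (T1/2, min).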

In data set [8] the test system is Rattus norvegicus. Briefly: Effective dose required to inhibit the pulmonary […] infection was determined in rat by peroral administration. The format is functional. The following applies: po. An outline of the steps: as §3

Some results are limits rather than exact numbers.

For the molecule `Cc1cc(C[n+]2cnn(C[C@](O)(c3ccc(F)cc3F)[C@@H](C)c3nc(-c4ccc(C#N)cc4)cs3)c2)cc(C)c1OC(=O)[C@@H]1CCCN1.O=C(O)C(F)(F)F.[Br-]`, the ED50 was 3.5 µmol/kg in data set [1]; over 35 µmol/kg in data set [2]; under 2.1 µmol/kg in data set [3]; 17 µmol/kg in data set [5]; over 55 µmol/kg in data set [6]; 18 µmol/kg in data set [8]. For the same molecule, in data set [4], the Solubility was over 5000 µg/mL. Besides, in data set [7], the T1/2 amounted to 2.1 h.

For `CNCC(=O)Oc1c(C)cc(C[n+]2cnn(C[C@](O)(c3ccc(F)cc3F)[C@@H](C)c3nc(-c4ccc(C#N)cc4)cs3)c2)cc1C.Cl.[Br-]`, the ED50 in data set [1] stood at 4.6 µmol/kg; in data set [2] it was 17 µmol/kg; in data set [3] it was 4.7 µmol/kg; in data set [5], 8 µmol/kg; in data set [6], 19 µmol/kg; in data set [8], 17 µmol/kg. In addition, the Solubility in data set [4] was determined as 49000 µg/mL. In addition, the T1/2 in data set [7] was under 0.033 h.

Regarding `C[C@@H](c1nc(-c2ccc(C#N)cc2)cs1)[C@](O)(Cn1cncn1)c1ccc(F)cc1F` [RAVUCONAZOLE], the median effective dose (ED50) in data set [3] was determined as 1.6 µmol/kg; in data set [6], 11 µmol/kg; in data set [8], 19 µmol/kg. In addition, the Solubility in data set [4] is under 1 µg/mL.
